From ChEMBL document CHEMBL4033777, “Next-Generation Hypoxic Cell Radiosensitizers: Nitroimidazole Alkylsulfonamides” (J Med Chem, 2018)
In brackets after ≈: the same amount, converted by molar mass.

Tests used:
[1] = Solubility of the compound in alphaMEM containing 5% FCS and 1% DMSO by HPLC analysis; assay type: physicochemical
Procedure, shortened: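 Saturated drug solutions were incubated at 37 °C in αMEM with 5% FCS and 1% DMSO. Dissolved drug was quantified by HPLC.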

HCT-116 [2] = experiment: Cytotoxicity against human HCT116 cells incubated for 4 hrs under anaerobic condition measured after 5 days by sulforhodamine B assay; assay type: functional, cell-based
Procedure, shortened: (§1)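 STR-authenticated, mycoplasma-free HCT116 cells in αMEM + 5% FCS were seeded at 700 cells/well and allowed 2 h to attach. Drug was added from DMSO stocks (<1% DMSO) in serial 3-fold dilutions for 4 h, oxic or anoxic (Pd-catalyst anaerobic chamber, medium pre-equilibrated ≥3 days). After washing, cells regrew for 5 days before SRB staining and IC50 determination.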

HCT-116 [3] = experiment: Hypoxic cytotoxicity ratio of IC50 for human HCT116 cells under oxic condition to IC50 for human HCT116 cells under anoxic condition
Procedure, shortened: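 HCT116 cells, 700 per well and attached 2 h, got a 4 h exposure to 3-fold serial dilutions (<1% DMSO) under air or in a Pd-catalyst anaerobic chamber with pre-equilibrated medium. Cells were washed, regrown 5 days, and stained with sulforhodamine B to give IC50. HCR = oxic IC50 / anoxic IC50.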

HCT-116 [4] = experiment: (§2) Hypoxia radiosensitization activity in human HCT116 cells assessed as survival ratio by measuring ratio of cell survival with 15 Gy radiation in absence to presence of compound at anoxic IC50 preincubated for 1 hr followed by 15 Gy irradiation measured after 10 days by methylene blue staining-based cell counting method; assay type: functional
Procedure, shortened: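 Anoxic HCT116 cells were seeded at 10^5/well and treated at the anoxic IC50 concentration for 1 h at room temperature. They were irradiated with 15 Gy (60Co, ~2 Gy/min) in a sealed steel box, then plated clonogenically. Colonies of >50 cells were counted […]. SR15 = survival with radiation / survival with drug + radiation.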

HCT-116 [5] = experiment: (§3) Hypoxia radiosensitization activity in human HCT116 cells assessed as sensitizer enhancement ratio by measuring ratio of radiation dose for 1% survival in absence to presence of compound at 0.81 mM preincubated for 1 hr followed by irradiation measured after 10 days by methylene blue staining-based cell counting method; assay type: functional
HCT-116 [6] = experiment: as §3, with “method relative to misonidazole” for “method”; assay type: functional
HCT-116 [7] = experiment: as §2, with “with” for “with 15 Gy”, “0.81 mM” for “anoxic IC50”, “6 to 29” for “15”; assay type: functional
HCT-116 [8] = experiment: as §2, with “with” for “with 15 Gy”, “0.81 mM” for “anoxic IC50”, “6 to 29” for “15”, “method relative to misonidazole” for “method”; assay type: functional
HCT-116 [9] = experiment: Cytotoxicity against human HCT116 cells incubated for 4 hrs under aerobic condition measured after 5 days by sulforhodamine B assay; assay type: cell-based; procedure, shortened: as §1
[10] = Electrophilicity of the compound in pH 7 phosphate buffer assessed as one-electron reduction potential
Procedure, shortened: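 The one-electron reduction potential was set by pulse radiolysis equilibria at pH 7.0 (2.5 mM phosphate), established within 20 µs against benzylviologen, methylviologen or triquat. ΔE came from equilibrium constants via the Nernst equation, at three concentration ratios and 22 ± 2 °C.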

HCT-116 [11] = experiment: Cytotoxicity against human HCT116 cells at anoxic IC50 incubated for 1 hr at 21 degC by clonogenic survival assay; conditions: hct-116, 1 h
HCT-116 [12] = experiment: as §3, with “5” for “0.81”; assay type: functional
HCT-116 [13] = experiment: as §3, with “5” for “0.81”, “method relative to misonidazole” for “method”; assay type: functional
HCT-116 [14] = experiment: as §2, with “with” for “with 15 Gy”, “5 mM” for “anoxic IC50”, “6 to 29” for “15”; assay type: functional
HCT-116 [15] = experiment: as §2, with “with” for “with 15 Gy”, “5 mM” for “anoxic IC50”, “6 to 29” for “15”, “method relative to misonidazole” for “method”; assay type: functional
HCT-116 [16] = experiment: as §2, with “with” for “with 15 Gy”, “1.34 mM” for “anoxic IC50”, “6 to 29” for “15”; assay type: functional
HCT-116 [17] = experiment: as §2, with “with” for “with 15 Gy”, “1.34 mM” for “anoxic IC50”, “6 to 29” for “15”, “method relative to misonidazole” for “method”; assay type: functional
HCT-116 [18] = experiment: as §2, with “with” for “with 15 Gy”, “0.7 mM” for “anoxic IC50”, “6 to 29” for “15”; assay type: functional
HCT-116 [19] = experiment: as §2, with “with” for “with 15 Gy”, “0.7 mM” for “anoxic IC50”, “6 to 29” for “15”, “method relative to misonidazole” for “method”; assay type: functional
HCT-116 [20] = experiment: as §3, with “2.32” for “0.81”; assay type: functional
HCT-116 [21] = experiment: as §3, with “2.32” for “0.81”, “method relative to misonidazole” for “method”; assay type: functional
HCT-116 [22] = experiment: as §2, with “with” for “with 15 Gy”, “2.32 mM” for “anoxic IC50”, “6 to 29” for “15”; assay type: functional
HCT-116 [23] = experiment: as §2, with “with” for “with 15 Gy”, “2.32 mM” for “anoxic IC50”, “6 to 29” for “15”, “method relative to misonidazole” for “method”; assay type: functional

For `O=[N+]([O-])c1nccn1CCS(=O)(=O)NCCO`, the solubility [1] was 75.3 mM (≈ 19.9 mg/mL), the IC50 (HCT-116 [2]) was 800 µM and the “Ratio IC50” value (HCT-116 [3]) was 8. For the same molecule, the Ratio (HCT-116 [4]) was 12, the Ratio (HCT-116 [5]) was 1.27 and the “fold change (FC)” value (HCT-116 [6]) was 0.92. For the same molecule, the Ratio (HCT-116 [7]) was 4.2, the “fold change (FC)” value (HCT-116 [8]) was 0.54 and the IC50 (HCT-116 [9]) was 380 to 4800 µM. The Activity [10] was -391 mV and the Activity (HCT-116 [11]) was “Non-Toxic”.
For `O=[N+]([O-])c1cncn1CCS(=O)(=O)NCCO`, the solubility [1] was 69.3 mM (≈ 18.3 mg/mL), the IC50 (HCT-116 [2]) was 5300 µM and the “Ratio IC50” value (HCT-116 [3]) was 2. For the same molecule, the Ratio (HCT-116 [4]) was 282, the Ratio (HCT-116 [12]) was 1.81 and the “fold change (FC)” value (HCT-116 [13]) was 1.23. The Ratio (HCT-116 [14]) was 163, the “fold change (FC)” value (HCT-116 [15]) was 12.1 and the Activity (HCT-116 [11]) was “Non-Toxic”.
In the case of `Cc1ncc([N+](=O)[O-])n1CCS(=O)(=O)NCCN1CCCCC1`, the Ratio (HCT-116 [16]) is reported as 24, the “fold change (FC)” value (HCT-116 [17]) is reported as 2.36 and the Activity (HCT-116 [11]) is reported as “Non-Toxic”.
With `Cc1ncc([N+](=O)[O-])n1CCS(=O)(=O)NCCN1CCCC1` the Ratio (HCT-116 [18]) was 13.6, the “fold change (FC)” value (HCT-116 [19]) was 1.51 and the Activity (HCT-116 [11]) was “Non-Toxic”.
In the case of `O=[N+]([O-])c1cncn1CS(=O)(=O)NCCO`, the solubility [1] is reported as 23.7 mM (≈ 5.93 mg/mL), the IC50 (HCT-116 [2]) is reported as 2300 µM and the “Ratio IC50” value (HCT-116 [3]) is reported as 4. For the same molecule, the Ratio (HCT-116 [4]) was 181, the Ratio (HCT-116 [20]) was 1.81 and the “fold change (FC)” value (HCT-116 [21]) was 1.28. For the same molecule, the Ratio (HCT-116 [22]) was 114, the “fold change (FC)” value (HCT-116 [23]) was 14.8 and the Activity (HCT-116 [11]) was “Non-Toxic”.
